Experimental findings from ChEMBL document CHEMBL1122395, “Tetracyclic chromophoric analogues of actinomycin D: synthesis, structure elucidation and interconvertibility from one form to another, antitumor activity, and structure-activity relationships” (1983) are described below.

The test system of test [1] is P388. In words: Percent increase in life span observed in P-388 cells infected male CDF1 hybrid mice after intraperitoneal administration at 1800 ug/kg optimal dose. The test is classed as functional, Mus musculus. In a few lines: (§1)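 Male CDF1 mice, seven per group, given 10^6 P388 cells ip on day 0. Drugs were given ip in 10% Me2SO-saline on days 1, 5 and 9, with solutions kept at 0-4 °C, protected from light and checked for homogeneity by HPLC. A range of doses was run and the optimal nontoxic dose reported. Read-outs were median survival time, percent increase in life span, and cures (over-60-day survivors, average of two experiments).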

The species entered for test [2] is Mus musculus. Kind of test: Male CDF1 hybrid treated mice out of seven which survived over 60 days after the treatment. Format: functional. The essentials:
as §1

For test [3], the system named is CCRF-CEM. Kind of test: Growth inhibitory activity against human lymphoblastic leukemia cells(CCRF-CEM). The test is classed as functional. As to conditions: read-out: ID50 (the source's name). The essentials: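 Log-phase human lymphoblastic leukemia CCRF-CEM cells grown in suspension culture. Compounds dissolved in Me2SO, final growth medium contained 5% Me2SO. Test solutions kept at 0-4 °C, protected from light, homogeneity checked by HPLC before testing. ID50 reported in ng/mL.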

Test [4] concerns P388. In words: Median survival time observed in P-388 cells infected male CDF1 hybrid mice after intraperitoneal administration at 1800 ug/kg optimal dose. The test is classed as functional, Mus musculus. The essentials:
as §1

Test [5] has as its system P388. In words: Median survival time observed in P-388 cells infected male CDF1 hybrid mice after intraperitoneal administration at 900 ug/kg optimal dose. Format: functional, Mus musculus. The essentials: as §1
Test [6] concerns P388. In words: Percent increase in life span observed in P-388 cells infected male CDF1 hybrid mice after intraperitoneal administration at 900 ug/kg optimal dose. The test is classed as functional, Mus musculus. The essentials:
as §1

Test [7] concerns Nucleic Acid. In words: (§2) Melting temperature of DNA-drug complex minus melting temperature of purified calf-thymus DNA. Format: functional. Particulars: Bos taurus.
In test [8] the test system is P388. Kind of test: Median survival time observed in P-388 cells infected male CDF1 hybrid mice after intraperitoneal administration at 750 ug/kg optimal dose. The test is classed as functional, Mus musculus. In a few lines:
as §1

Test [9] has as its system P388. Kind of test: Percent increase in life span observed in P-388 cells infected male CDF1 hybrid mice after intraperitoneal administration at 750 ug/kg optimal dose. Format: functional, Mus musculus. In a few lines:
as §1

Test [10] concerns P388. In words: Percent increase in life span observed in P-388 cells infected male CDF1 hybrid mice after intraperitoneal administration at 450 ug/kg optimal dose. The test is classed as functional, Mus musculus. In a few lines: as §1
The test system of test [11] is P388. In words: Median survival time observed in P-388 cells infected male CDF1 hybrid mice after intraperitoneal administration at 450 ug/kg optimal dose. Format: functional, Mus musculus. In a few lines:
as §1

Test [12] concerns Nucleic Acid. The description is as §2. The test is classed as functional. Particulars: Bos taurus. The essentials: (§3)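 Calf-thymus DNA, purified. ΔTm is the Tm of the DNA-drug complex minus the Tm of DNA alone. Medium was 0.01 M phosphate buffer, pH 7.0, with EDTA.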
The source holds these as a separate data set.

Test [13] deals with P388. In words: Median survival time observed in P-388 cells infected male CDF1 hybrid mice after intraperitoneal administration at 125 ug/kg optimal dose. The test is classed as functional, Mus musculus. The essentials: as §1
Test [14] is filed under the species Bos taurus. The description is as §2. The test is classed as functional. The essentials:
as §3

The test system of test [15] is P388. In words: Percent increase in life span observed in P-388 cells infected male CDF1 hybrid mice after intraperitoneal administration at 125 ug/kg optimal dose. Format: functional, Mus musculus. The essentials: as §1

≈ marks a conversion by molar mass, not a printed value. Starred links: 1 amine or outer side, 2 acyl side, 3 side chain; linkers in the order of their positions; H or OH if unused. Positions of bridges follow the written chain, without caps; N, C: chain ends. Non-standard residues stand in square brackets, D forms with d. Residues, ends and D or L forms follow the SMILES beside them. Chains are numbered I, II in the order given. Actinocin(1to9) = Cc1c2oc3c(C)ccc(C(=O)[*:2])c3nc-2c(C(=O)[*:1])c(N)c1=O; NMeV = CN[C@H](C(=O)O)C(C)C; Sar = CNCC(=O)O

One may read the ILS as the gain in survival time of treated over control animals, in per cent. Low values mean little gain in survival, high ones much gain in survival. In the case of `Cc1ccc(C(=O)N[C@@H]2C(=O)N[C@H](C(C)C)C(=O)N3CCC[C@H]3C(=O)N(C)CC(=O)N(C)[C@@H](C(C)C)C(=O)O[C@@H]2C)c2c1Oc1c(c(C(=O)N[C@@H]3C(=O)N[C@H](C(C)C)C(=O)N4CCC[C@H]4C(=O)N(C)CC(=O)N(C)[C@@H](C(C)C)C(=O)O[C@@H]3C)c3nc(-c4c(F)c(F)c(F)c(F)c4F)c(=O)oc3c1C)N2`, the ILS in test [1] is 186%. Also, the Cures in test [2] is 1. For the same compound, in test [3], the IC50 was 0.64 µg/mL (≈ 0.438 µM). This compound also gave an MST in test [4] of 31.5 days.
With `Cc1ccc(C(=O)N[C@@H]2C(=O)N[C@H](C(C)C)C(=O)N3CCC[C@H]3C(=O)N(C)CC(=O)N(C)[C@@H](C(C)C)C(=O)O[C@@H]2C)c2c1Oc1c(c(C(=O)N[C@@H]3C(=O)N[C@H](C(C)C)C(=O)N4CCC[C@H]4C(=O)N(C)CC(=O)N(C)[C@@H](C(C)C)C(=O)O[C@@H]3C)c3nc(-c4ccccc4)oc3c1C)N2`, the MST in test [5] was found to be 23 days. The compound further yielded a Cures in [2] of 0. Besides, the IC50 in test [3] is 9 µg/mL (≈ 6.7 µM). The ILS in [6] was 109%.
One may read the ΔTm as the shift of the melting midpoint relative to a reference. On to `Cc1c2oc3c(C)c(O)c(N)c(C(=O)N[C@H]4C(=O)N[C@@H](C(C)C)C(=O)N5CCC[C@H]5C(=O)N(C)CC(=O)N(C)[C@H](C(C)C)C(=O)O[C@H]4C)c3nc-2c(C(=O)N[C@@H]2C(=O)N[C@H](C(C)C)C(=O)N3CCC[C@@H]3C(=O)N(C)CC(=O)N(C)[C@@H](C(C)C)C(=O)O[C@@H]2C)cc1=O`, for which the ΔTm in test [7] came out at 6.7 °C.
On to `Cc1c2oc3c(C)c4oc(-c5ccccc5)nc4c(C(=O)N[C@@H]4C(=O)N[C@H](C(C)C)C(=O)N5CCC[C@H]5C(=O)N(C)CC(=O)N(C)[C@@H](C(C)C)C(=O)O[C@@H]4C)c3nc-2c(C(=O)N[C@@H]2C(=O)N[C@H](C(C)C)C(=O)N3CCC[C@H]3C(=O)N(C)CC(=O)N(C)[C@@H](C(C)C)C(=O)O[C@@H]2C)cc1=O`, for which, in [8], the MST is 44 days. Also, in [2], the Cures is 2. In test [9], this compound displayed an ILS of 300%. The IC50 in test [3] was determined as 0.31 µg/mL (≈ 0.228 µM).
Regarding `Cc1c2oc3c(C)c4oc(-c5c(F)c(F)c(F)c(F)c5F)nc4c(C(=O)N[C@@H]4C(=O)N[C@H](C(C)C)C(=O)N5CCC[C@H]5C(=O)N(C)CC(=O)N(C)[C@@H](C(C)C)C(=O)O[C@@H]4C)c3nc-2c(C(=O)N[C@@H]2C(=O)N[C@H](C(C)C)C(=O)N3CCC[C@H]3C(=O)N(C)CC(=O)N(C)[C@@H](C(C)C)C(=O)O[C@@H]2C)cc1=O`, the MST in test [5] was 3 days. In test [2], this compound had a Cures of 1. Moreover, the IC50 in [3] was determined as 0.63 µg/mL (≈ 0.435 µM). Also, in test [6], the ILS was 172%.
As to `Cc1nc2c(C(=O)N[C@@H]3C(=O)N[C@H](C(C)C)C(=O)N4CCC[C@H]4C(=O)N(C)CC(=O)N(C)[C@@H](C(C)C)C(=O)O[C@@H]3C)c3nc4c(C(=O)N[C@@H]5C(=O)N[C@H](C(C)C)C(=O)N6CCC[C@H]6C(=O)N(C)CC(=O)N(C)[C@@H](C(C)C)C(=O)O[C@@H]5C)cc(=O)c(C)c-4oc3c(C)c2o1`, the Cures in [2] is given as 1. In test [10], the ILS is reported as 182%. In [3], the IC50 is 0.23 µg/mL (≈ 0.178 µM). In test [11], this compound came in with an MST of 31 days.
Turning to `Cc1nc2c(C(=O)N[C@H]3C(=O)N[C@H](C(C)C)C(=O)N4CCC[C@H]4C(=O)N(C)CC(=O)N(C)[C@@H](C(C)C)C(=O)O[C@H]3C)c3nc4c(C(=O)N[C@@H]5C(=O)N[C@H](C(C)C)C(=O)N6CCC[C@H]6C(=O)N(C)CC(=O)N(C)[C@@H](C(C)C)C(=O)O[C@@H]5C)cc(=O)c(C)c-4oc3c(C)c2o1`, the ΔTm in test [12] came to 1 °C.
On the same count and under the same terms, the value for `Cc1nc2c(C(=O)N[C@H]3C(=O)N[C@H](C(C)C)C(=O)N4CCC[C@H]4C(=O)N(C)CC(=O)N(C)[C@@H](C(C)C)C(=O)O[C@H]3C)c3c(c(C)c2o1)Oc1c(C)ccc(C(=O)N[C@@H]2C(=O)N[C@H](C(C)C)C(=O)N4CCC[C@H]4C(=O)N(C)CC(=O)N(C)[C@@H](C(C)C)C(=O)O[C@@H]2C)c1N3` was 0 °C.
With `Cc1c2oc3c(C)ccc(C(=O)N[C@@H]4C(=O)N[C@H](C(C)C)C(=O)N5CCC[C@H]5C(=O)N(C)CC(=O)N(C)[C@@H](C(C)C)C(=O)O[C@@H]4C)c3nc-2c(C(=O)N[C@@H]2C(=O)N[C@H](C(C)C)C(=O)N3CCC[C@H]3C(=O)N(C)CC(=O)N(C)[C@@H](C(C)C)C(=O)O[C@@H]2C)c(N)c1=O` [DACTINOMYCIN] (I: T[dV]P[Sar][NMeV] / II: T[dV]P[Sar][NMeV]; ester I:1-I:C, II:1-II:C; linker I:N-II:N via Actinocin(1to9)), the MST in test [13] stood at 26 days. Moreover, the Cures in test [2] is reported as 1. The IC50 in test [3] is 0.04 µg/mL (≈ 0.0319 µM). Moreover, the ΔTm in test [14] was 7.1 °C. The same compound showed an ILS in test [15] of 136%.
In [1], `Cc1ccc(C(=O)N[C@@H]2C(=O)N[C@H](C(C)C)C(=O)N3CCC[C@H]3C(=O)N(C)CC(=O)N(C)[C@@H](C(C)C)C(=O)O[C@@H]2C)c2c1Oc1c(c(C(=O)N[C@@H]3C(=O)N[C@H](C(C)C)C(=O)N4CCC[C@H]4C(=O)N(C)CC(=O)N(C)[C@@H](C(C)C)C(=O)O[C@@H]3C)c3nc(-c4c(F)c(F)c(F)c(F)c4F)oc3c1C)N2` had an ILS of 72%. For the same compound, the Cures in test [2] is given as 0. Besides, in test [3], the IC50 was found to be 12.5 µg/mL (≈ 8.72 µM). Moreover, the MST in [4] came out at 19 days.
